Here are results for five compounds from article PMC5977998 (Journal of the American Chemical Society, 2017).

Where only a bound is given, the exact number is not on record here.

In assay [1] the test system is BCL2 i-motif / BCL2 transcription. To be noted: cited from earlier work.
Assay [2] concerns HEK293. In words: MTS cytotoxicity assay in HEK293. It is filed as cell-based, human. To be noted: read-out: IC50 in HEK 293. On the technique in general: Tetrazolium dyes change colour on reduction, which living cells bring about.
Assay [3] deals with PDGFR-β NHE WT 41-mer (FL Pu41). It is filed as binding, human. Particulars: CD spectral and thermal melt analysis. The method in brief: (§1)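 Oligo at 5 μM final in 50 mM Tris-HCl with 50 mM K+, pH 7.4. Heated to 95 °C for 5 min, slowly cooled, then incubated 30 min with molar equivalents of compound or DMSO. CD 230–330 nm at room temperature, triplicate scans averaged and baseline-corrected. Melt at 262 nm from 20 to 95 °C at 1 °C/min. Tm by nonlinear regression, ±1 °C.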

For assay [4], the system named is PDGFR-β promoter WT-NHE luciferase construct. In words: Luciferase reporter assay, WT-NHE construct. Type of assay: cell-based, human. Particulars: 24 h.
The subject of assay [5] is PDGFR-β promoter R1 mutant NHE luciferase construct. Briefly: Luciferase reporter assay, R1 NHE construct. Type of assay: cell-based, human. Particulars: HEK 293, 100 μM, 24 h. A general note: In a reporter assay the amount or activity of a reporter protein is the signal.
In assay [6] the test system is NO-NHE luciferase construct. In words: Luciferase reporter assay, NO-NHE construct. Type of assay: cell-based, human. To be noted: HEK 293, 100 μM, 24 h.
Assay [7] concerns PDGFR-β Py41 WT i-motif FRET probe. In words: i-motif FRET assay, WT probe. Type of assay: binding, human. To be noted: probe 20 nM, compound 200 nM, 30 min.
Assay [8] deals with PDGFR-β Py41 R1 mutant i-motif FRET probe. Briefly: i-motif FRET assay, R1 mutant probe. Type of assay: binding, human.
Assay [9] concerns WT PDGFR-β i-motif. In words: CD spectral and thermal-melt analysis with WT i-motif. It is filed as binding, human. To be noted: increasing concentrations of compound. The method in brief:
(§2)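 Oligo at 5 μM final in 10 mM sodium cacodylate, pH 6.5. Heated to 95 °C for 5 min, slowly cooled to room temperature, then given molar equivalents of compound or DMSO for 30 min. CD spectra 230–350 nm at room temperature, triplicate scans averaged and baseline-corrected. Melts followed at 286 nm, 20–95 °C at 1 °C/min. Tm by nonlinear regression.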

In assay [10] the test system is R1 mutant PDGFR-β i-motif. Briefly: CD spectral and thermal-melt analysis with R1 mutant i-motif. Type of assay: binding, human. The procedure, abridged: as §2
The subject of assay [11] is SK-N-SH. Briefly: MTS cytotoxicity assay in SK-N-SH. Type of assay: cell-based. To be noted: read-out: IC50 concentration in SK-N-SH.
Assay [12] deals with PDGFR-β transcript. Briefly: qRT-PCR of PDGFR-β transcript in SK-N-SH. It is filed as cell-based. To be noted: 24 h, relative to DMSO control. In general terms: Quantitative PCR measures a nucleic acid by following its amplification.
Assay [13] relates to PDGFR-β 3′-end G-quadruplex. Briefly: CD spectral and thermal-melt analysis with constituent PDGFR-β G-quadruplexes. It is filed as binding, human. The method in brief:
as §1

Assay [14] relates to PDGFR-β NHE G-quadruplexes. Particulars: cited from earlier work.

As for `CC(C)CCC[C@@H](C)[C@H]1CC[C@H]2[C@@H]3CC[C@H]4C[C@H](NC(=O)C[N+]5(C)CCCCC5)CC[C@]4(C)[C@H]3CC[C@]12C.[I-]` [IMC48], the “effect on BCL2 transcription” value in assay [1] was “increased BCL2 transcription”.
As for `COc1ccc2c(c1)CN([C@@H](C)[C@H]1CC[C@H]3[C@@H]4CC[C@H]5C[C@@H](O)CC[C@]5(C)[C@H]4CC[C@]13C)CO2` [IMC76], the “effect on BCL2 transcription” value in assay [1] is reported as “decreasing BCL2 transcription”.
Take `CN1CCc2ccccc2C1Cc1ccccc1NC(=O)c1sc2ccccc2c1Cl` (stereo not shown) [NSC309874]: the IC50 in assay [2] was more than 100 µM; in assay [11] it was 100 µM. Besides, in assay [3], the “interaction with PDGFR-β G-quadruplex-forming sequence” value is “negligible interaction”. In addition, the “downregulation of luciferase activity, WT-NHE construct” value in [4] (HEK 293, 100 μM) was “approximately 45%”. Also, the “downregulation of luciferase activity, R1 NHE construct” value in assay [5] was approximately 50%. Also, the “effect on luciferase activity, NO-NHE construct” value in [6] is recorded as “does not inhibit transcription”. For the same compound, the “increase in FRET signal, WT probe” value in [7] came to 170%. For the same compound, the “increase in FRET of the R1 mutant” value in assay [8] (FRET (pH 6.6) high-throughput screening) was “more than 2 fold”. For the same compound, in assay [8] (probe 20 nM, compound 200 nM, 30 min), the “increase in FRET signal, R1 mutant probe” value amounted to 218%. In addition, the “shift in λMAX of CD spectrum of WT i-motif” value in assay [9] is “from 286 to 279”. For the same compound, the “effect on Tm of R1 mutant i-motif” value in [10] (CD thermal melt) is “small increase in Tm”. Moreover, in assay [10] (increasing concentrations of compound), the “effect on CD of R1 mutant i-motif” value is on record as “little change in the CD”. The “reduction of PDGFR-β expression” value is on record as “approximately 25%” in assay [12] (0.5 IC50 (50 μM)) and approximately 50% in assay [12] (IC50 (100 μM)).
As to `Cc1c2ccncc2c(C)c2c1[nH]c1ccc(OCCN(C)C)cc12` [NSC338258], the figures for the “increase in thermal stability of 3′-end G-quadruplex” value in [13] (1 mol equiv of compound) and in assay [13] (2 mol equiv of compound) were 4 °C and 9 °C, respectively. Moreover, in assay [4] (IC50 and 50% IC50 concentrations), the “selectivity of luciferase inhibition WT-NHE versus NO-NHE” value is given as “moderate degree of selectivity”. For the same compound, the “binding to PDGFR-β NHE compared with MYC promoter G-quadruplex” value in assay [14] is reported as “binds almost as well to the PDGFR-β NHE as to the MYC promoter G-quadruplex”.
Consider `Cc1oc2nc1-c1nc(co1)-c1nc(co1)-c1nc(co1)-c1nc(co1)-c1nc(co1)C1=NC(CS1)c1nc-2c(C)o1` (stereo not shown) [telomestatin], for which, in assay [14], the “G-quadruplex binding selectivity in PDGFR-β NHE” value is on record as “appeared to bind selectively to the 3′-end G-quadruplex” and the “effect on PDGFR-β” value is reported as “produced a decrease in PDGFR-β”.
